Assay results published in ChEMBL document CHEMBL1140904, “Synthesis and analysis of novel glycerolipids for the treatment of metabolic syndrome” (J Med Chem, 2009).

Tests used:
[1] = tested on: Rattus norvegicus; assay: Effect on fatty acid composition in Wistar rat assessed as change in plasma MUFA level at 85 uM, po after 6 days; format: functional
[2] = tested on: Rattus norvegicus; assay: Effect on fatty acid composition in Wistar rat assessed as change in liver LCPUFA, n-6 level at 250 uM, po after 6 days; format: functional
Method in brief: (§1)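 Male Wistar rats were gavaged once daily for 6 days with compound in 0.5% CMC at 85 or 250 µmol TTA-equivalent per animal. Controls received palmitic acid. Liver was homogenized in 0.25 M sucrose/10 mM HEPES pH 7.4/1 mM EDTA at 0-4 °C. Lipids were extracted with chloroform:methanol 2:1 and spiked with 21:0 internal standard. Fatty acids were BF3-methanol transesterified and quantified as wt%. Values are mean ± SD, n=5.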

[3] = tested on: Rattus norvegicus; assay: Induction of PPAR-alpha-regulated HMG-CoA synthase activity in po dosed Wistar rat after 6 days; format: functional, organism-based
Method in brief: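 Wistar rats were gavaged daily for 6 days at 85 or 250 µmol TTA-equivalent in 0.5% CMC, with palmitic acid controls. HMG-CoA synthase activity was assayed in the liver postnuclear fraction by the Clinkenbeard method. Mean ± SD, 5 rats/group.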

[4] = tested on: Rattus norvegicus; assay: Effect on fatty acid composition in Wistar rat assessed as change in liver LCPUFA, n-6 level at 85 uM, po after 6 days; format: functional; method in brief: as §1
[5] = tested on: Rattus norvegicus; assay: Effect on fatty acid composition in Wistar rat assessed as change in liver LCn-6/18:2 level at 250 uM, po after 6 days; format: functional; method in brief: as §1
[6] = tested on: Liver; assay: Drug level in Wistar rat liver at 85 uM, po after 6 days; format: ADME, organism-based; settings: in vivo, 144 h; method in brief: as §1
[7] = tested on: Rattus norvegicus; assay: Effect on fatty acid composition in Wistar rat assessed as change in plasma MUFA level at 250 uM, po after 6 days; format: functional
[8] = tested on: Liver; assay: Drug level in Wistar rat liver at 250 uM, po after 6 days; format: ADME, organism-based; settings: in vivo, 144 h; method in brief: as §1
[9] = tested on: Rattus norvegicus; assay: Effect on fatty acid composition in Wistar rat assessed as change in plasma PUFA level at 85 uM, po after 6 days; format: functional
[10] = tested on: Rattus norvegicus; assay: Induction of PPAR-alpha-regulated CPT2 activity in po dosed Wistar rat after 6 days; format: functional, organism-based
Method in brief: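 Wistar rats were dosed orally for 6 days (85 or 250 µmol TTA-equivalent in 0.5% CMC; palmitic acid controls). CPT-II activity was measured in the liver mitochondrial fraction, prepared from sucrose/HEPES pH 7.4/EDTA homogenate at 0-4 °C. Means ± SD from 5 rats per group.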

[11] = tested on: Rattus norvegicus; assay: Effect on fatty acid composition in Wistar rat assessed as change in liver PUFA level at 85 uM, po after 6 days; format: functional; method in brief: as §1
[12] = tested on: Rattus norvegicus; assay: Effect on fatty acid composition in Wistar rat assessed as change in plasma 18;2, n-6 level at 85 uM, po after 6 days; format: functional
[13] = tested on: Rattus norvegicus; assay: Decrease in plasma cholesterol level in po dosed Wistar rat after 6 days; format: functional, organism-based
Method in brief: (§2)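 Male Wistar rats (170-210 g), housed in pairs with chow and water, were gavaged once daily for 6 days with test lipid in 0.5% (w/v) carboxymethylcellulose at 85 or 250 µmol TTA-equivalent per animal. Controls received palmitic acid in CMC. Plasma triacylglycerol and cholesterol were measured with an enzymatic kit, and liver levels were also determined. Values are mean ± SD, n=5 rats.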

[14] = tested on: Rattus norvegicus; assay: Effect on fatty acid composition in Wistar rat assessed as change in plasma LCn-6/18:2 level at 85 uM, po after 6 days; format: functional
[15] = tested on: Rattus norvegicus; assay: Effect on fatty acid composition in Wistar rat assessed as change in liver LCn-6/18:2 level at 85 uM, po after 6 days; format: functional; method in brief: as §1
[16] = tested on: Rattus norvegicus; assay: Effect on fatty acid composition in Wistar rat assessed as change in liver PUFA level at 250 uM, po after 6 days; format: functional; method in brief: as §1
[17] = tested on: Rattus norvegicus; assay: Increase in [1-14C]palmitoyl-CoA oxidation in po dosed Wistar rat liver homogenate after 6 days; format: functional, organism-based
Method in brief: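 Rats were dosed by gastric intubation for 6 days with 85 or 250 µmol TTA-equivalent in 0.5% CMC, with palmitic acid controls. Liver was homogenized in 0.25 M sucrose, 10 mM HEPES pH 7.4, 1 mM EDTA at 0-4 °C. Palmitoyl-CoA oxidation was read as acid-soluble products from [1-14C]-palmitoyl-CoA in the postnuclear fraction. Mean ± SD, n=5.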

[18] = tested on: Rattus norvegicus; assay: Effect on fatty acid composition in Wistar rat assessed as change in liver 18;2, n-6 level at 85 uM, po after 6 days; format: functional; method in brief: as §1
[19] = tested on: Rattus norvegicus; assay: Effect on fatty acid composition in Wistar rat assessed as change in plasma saturated fatty acid level at 250 uM, po after 6 days; format: functional
[20] = tested on: Rattus norvegicus; assay: Effect on fatty acid composition in Wistar rat assessed as change in plasma 18;2, n-6 level at 250 uM, po after 6 days; format: functional
[21] = tested on: Rattus norvegicus; assay: Decrease in plasma triacylglycerol level in po dosed Wistar rat after 6 days; format: functional, organism-based; method in brief: as §2
[22] = tested on: Rattus norvegicus; assay: Effect on fatty acid composition in Wistar rat assessed as change in liver 18;2, n-6 level at 250 uM, po after 6 days; format: functional; method in brief: as §1
[23] = tested on: Rattus norvegicus; assay: Effect on fatty acid composition in Wistar rat assessed as change in plasma saturated fatty acid level at 85 uM, po after 6 days; format: functional
[24] = tested on: Rattus norvegicus; assay: Effect on fatty acid composition in Wistar rat assessed as change in liver MUFA level at 250 uM, po after 6 days; format: functional; method in brief: as §1
[25] = tested on: Rattus norvegicus; assay: Effect on fatty acid composition in Wistar rat assessed as change in plasma PUFA level at 250 uM, po after 6 days; format: functional
[26] = tested on: Rattus norvegicus; assay: Induction of PPAR-alpha-regulated fatty acyl-CoA oxidase activity in po dosed Wistar rat after 6 days; format: functional, organism-based
Method in brief: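 Rats were dosed by gastric intubation for 6 days at 85 or 250 µmol TTA-equivalent in 0.5% CMC, with palmitic acid controls. Fatty acyl-CoA oxidase was measured in the liver postnuclear fraction by a coupled assay, following H2O2 production as the rise in dichlorofluorescein absorbance with palmitoyl-CoA. Mean ± SD, n=5.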

[27] = tested on: Rattus norvegicus; assay: Plasma concentration in Wistar rat at 250 uM, po after 6 days; format: ADME, organism-based; settings: in vivo, 144 h
[28] = tested on: Rattus norvegicus; assay: Effect on fatty acid composition in Wistar rat assessed as change in plasma LCPUFA, n-6 level at 250 uM, po after 6 days; format: functional
[29] = tested on: Rattus norvegicus; assay: Effect on fatty acid composition in Wistar rat assessed as change in liver saturated fatty acid level at 85 uM, po after 6 days; format: functional; method in brief: as §1
[30] = tested on: Rattus norvegicus; assay: Effect on fatty acid composition in Wistar rat assessed as change in liver MUFA level at 85 uM, po after 6 days; format: functional; method in brief: as §1
[31] = tested on: Rattus norvegicus; assay: Effect on fatty acid composition in Wistar rat assessed as change in plasma LCn-6/18:2 level at 250 uM, po after 6 days; format: functional
[32] = tested on: Rattus norvegicus; assay: Effect on fatty acid composition in Wistar rat assessed as change in liver saturated fatty acid level at 250 uM, po after 6 days; format: functional; method in brief: as §1
[33] = tested on: Rattus norvegicus; assay: Effect on fatty acid composition in Wistar rat assessed as change in plasma LCPUFA, n-6 level at 85 uM, po after 6 days; format: functional
[34] = tested on: Rattus norvegicus; assay: Plasma concentration in Wistar rat at 85 uM, po after 6 days; format: ADME, organism-based; settings: in vivo, 144 h

Drug uptake [6]: 0.36% | Drug uptake [8]: 2.03% | Activity [26]: Dose-dependent effect | Drug uptake [27]: 1.6% | Drug uptake [34]: 0.32%
SMILES: CCCCCCCCCCCCCCSCC(=O)O [TETRADECYLTHIOACETIC ACID]
Activity [1]: 23.49% | Activity [2]: 27.66% | Activity [3]: Dose-dependent effect | Activity [4]: 25.7% | Activity [5]: 2.56 dimensionless ratio | Activity [7]: 21.32% | Activity [9]: 2.47% | Activity [10]: Dose-dependent effect | Activity [11]: 5.44% | Activity [12]: 18.46% | Activity [13]: Dose-dependent effect | Activity [14]: 1.03% | Activity [15]: 2.34% | Activity [16]: 4.94% | Activity [17]: Dose-dependent effect | Activity [18]: 11.15% | Activity [19]: 35% | Activity [20]: 19.68% | Activity [21]: Dose-dependent effect | Activity [22]: 11.02% | Activity [23]: 36.02% | Activity [24]: 16.86% | Activity [25]: 2.24% | Activity [28]: 20.82% | Activity [29]: 39.67% | Activity [30]: 17.35% | Activity [31]: 1.06% | Activity [32]: 38.71% | Activity [33]: 18.75%
